Measurements gathered from unrelated publications.
Method: competition with immobilised ligand
JAK2 JH1: Tyrosine-protein kinase JAK2, JH1 (JAK2, Homo sapiens, UniProt O60674)
JAK2: Tyrosine-protein kinase JAK2 (JAK2, Homo sapiens, UniProt O60674)

| Structure (SMILES) | target | test | conditions | remaining binding [%] |
| --- | --- | --- | --- | --- |
| CN(CCCC(F)(F)F)c1nccc(-c2cnn3ncccc23)n1 | JAK2 JH1 | cell-free assay | 1 µM | 94 |
| O=C(NCCCN1CCOCC1)c1ccc(Nc2nccc(-c3cc4ccccc4s3)n2)cc1 | JAK2 JH1 | binding | 1 µM | 0.4 |
| CS(=O)(=O)N1CCCC(NC(=O)[C@H](CCC2CCCCC2)NC(=O)c2ccc(CNC(=O)c3cnc4ccccn34)cc2)C1 (stereo partly drawn) | JAK2 JH1 | cell-free assay | 0.1 µM | 100 |
| CC(C)(C)c1ccc(-c2nc(CBr)nn2-c2cccc(O)c2)cc1 | JAK2 | cell-free assay | 10 µM | 67 |
| O=C(c1ccc(Nc2nccc(-c3cc4ccccc4s3)n2)cc1)N1CCC(N2CCCC2)CC1 | JAK2 JH1 | binding | 1 µM | 0.1 |
| N[C@@H]1CCN(c2nccc(-c3cnn4ncccc34)n2)C1 | JAK2 JH1 | cell-free assay | 1 µM | 100 |
| O=C(NCC1CCOCC1)c1n[nH]cc1NC(=O)c1c(F)cccc1F | JAK2 JH1 | binding | 1 µM | 85 |
| COc1ncc2cc3ccccc3nc2c1C#N | JAK2 JH1 | cell-free assay | 5 µM | 88 |
| O=C(Nc1cccnn1)N1CCC(=Cc2cccc(Oc3ccc(C(F)(F)F)cn3)c2)CC1 | JAK2 JH1 | cell-free assay | 1 µM | 100 |
| CN(C)c1nccc(-c2cnn3ncccc23)n1 | JAK2 JH1 | cell-free assay | 1 µM | 49 |
| CNC(=O)Nc1ccc2c(c1)[C@@]1(CC2)OC(=O)N(CC(=O)N(Cc2ccc(F)cc2)[C@@H](C)C(F)(F)F)C1=O | JAK2 JH1 | cell-free assay | 1 µM | 100 |
| O=C(NCCCN1CCOCC1)c1ccc(Nc2ncc(Cl)c(-c3ccc(Cl)s3)n2)cc1 | JAK2 JH1 | binding | 1 µM | 2.9 |
| COc1ccc2cc(OCC3(C(=O)O)CN(C(=O)c4ccc(F)cc4)C3)ccc2c1 | JAK2 JH1 | cell-free assay | 1 µM | 89 |
| FC(F)(F)Oc1cccc(-c2cnc3ccc(-c4ccncc4)nn23)c1 | JAK2 JH1 | cell-free assay | 5 µM | 56 |
| CN(C)C(=O)Cn1cc(-c2nc([C@@](C)(c3ccc(-c4cnc(N)nc4)cc3)C3CC3)no2)cn1 | JAK2 JH1 | cell-free assay | 1 µM | 73 |
| COc1cnc(Nc2cccc(S(N)(=O)=O)c2)nc1N1CCN(c2ccccc2)CC1 | JAK2 JH1 | binding | 1 µM | 14 |
| CC(=O)N1CCC(c2ccc(C(=O)NC3=NCCN3)cc2C(F)(F)F)CC1 | JAK2 JH1 | cell-free assay | 1 µM | 100 |
| C[C@@H]1CN(c2ccc3ncc(-c4ccc5[nH]nc(C6CC6)c5c4)n3n2)C[C@H](C)O1 | JAK2 | binding | 0.5 µM | 87 |
